Measured values: ChEMBL document CHEMBL1629654, “Breakthrough Aspergillus fumigatus and Candida albicans double infection during caspofungin treatment: laboratory characteristics and implication for susceptibility testing” (2009)
Values after ≈ are worked out from the molar mass of the structure shown. Active and inactive are the calls of the source. No cut-off for these calls is given here.

Assays:
[1] = test system: Candida albicans; assay: Antimicrobial activity against Candida albicans after 48 hrs by NCCLS microdilution method; format: functional
[2] = test system: Pichia kudriavzevii; assay: Antimicrobial activity against Candida krusei after 48 hrs by NCCLS microdilution method; format: functional
[3] = test system: Candida tropicalis; assay: Antimicrobial activity against Candida tropicalis after 48 hrs by NCCLS microdilution method; format: functional
[4] = test system: Candida parapsilosis; assay: Antimicrobial activity against Candida parapsilosis after 48 hrs by NCCLS microdilution method; format: functional; conditions: Lodderomyces parapsilosis
[5] = test system: Candida parapsilosis; assay: Antimicrobial activity against Candida parapsilosis after 48 hrs by broth microdilution method; format: functional; conditions: Lodderomyces parapsilosis
[6] = test system: Meyerozyma guilliermondii; assay: Antimicrobial activity against Candida guilliermondii after 48 hrs by Etest; format: functional
[7] = test system: Candida albicans; assay: Antimicrobial activity against Candida albicans after 48 hrs by 80% endpoint M27-A2 method; format: functional
[8] = test system: Pichia kudriavzevii; assay: Antimicrobial activity against Candida krusei after 48 hrs by 80% endpoint M27-A2 method; format: functional
[9] = test system: Candida tropicalis; assay: Antimicrobial activity against Candida tropicalis after 48 hrs by 80% endpoint M27-A2 method; format: functional
[10] = test system: Candida tropicalis; assay: Antimicrobial activity against Candida tropicalis after 48 hrs by 50% endpoint M27-A2 method; format: functional
[11] = test system: Kluyveromyces marxianus; assay: Antimicrobial activity against Candida kefyr after 48 hrs by 50% endpoint M27-A2 method; format: functional
[12] = test system: Meyerozyma guilliermondii; assay: Antimicrobial activity against Candida guilliermondii after 48 hrs by 50% endpoint M27-A2 method; format: functional
[13] = test system: Candida albicans; assay: Antimicrobial activity against Candida albicans after 24 hrs by M27-A3 method; format: functional
[14] = test system: Kluyveromyces marxianus; assay: Antimicrobial activity against Candida kefyr after 24 hrs by M27-A3 method; format: functional
[15] = test system: Clavispora lusitaniae; assay: Antimicrobial activity against Candida lusitaniae after 24 hrs by M27-A3 method; format: functional
[16] = test system: Candida parapsilosis; assay: Antimicrobial activity against Candida parapsilosis after 24 hrs by M27-A3 method; format: functional; conditions: Lodderomyces parapsilosis
[17] = test system: Meyerozyma guilliermondii; assay: Antimicrobial activity against Candida guilliermondii after 24 hrs by M27-A3 method; format: functional
[18] = test system: Debaryomyces hansenii; assay: Antimicrobial activity against Candida famata after 24 hrs by M27-A3 method; format: functional
[19] = test system: Candida albicans; assay: Antimicrobial activity against Candida albicans isolate C after 24 hrs by microdilution method; format: functional
Procedure, shortened: (§1)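 Broth microdilution in microtiter plates, read spectrophotometrically at 490 nm. MIC taken as the lowest drug dilution giving 50% growth inhibition. C. krusei […] run as control in each run. Read at 24 h and 48 h; trailing growth noted at 48 h.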

[20] = test system: Candida albicans; assay: Antimicrobial activity against Candida albicans isolate R after 48 hrs by Etest; format: functional
Procedure, shortened: (§2)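 Etest on RPMI 1640 agar with 2% glucose, performed according to the manufacturer's recommendations.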

[21] = test system: Candida albicans; assay: Antimicrobial activity against Candida albicans isolate R at 0.5 ug/ml after 48 hrs by agar dilution method; format: functional, organism-based
Procedure, shortened: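 Sabouraud agar wells contained caspofungin 0, 0.5, 1 or 2 µg/ml, or anidulafungin 0, 0.003, 0.125 or 0.5 µg/ml. Isolates were subcultured 2 days on CHROMagar. Suspensions of 1–5 × 10^6 CFU/ml in sterile water were diluted 1,500-fold, and 5 µl (about 3–15 cells) was spread per well. Growth was scored.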

[22] = test system: Candida albicans; assay: Antimicrobial activity against Candida albicans isolate R after 48 hrs by EUCAST microdilution method; format: functional
Procedure, shortened: (§3)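 EUCAST broth microdilution, plates read spectrophotometrically at 490 nm. MIC is the lowest dilution giving 50% growth inhibition. C. krusei […] control included in each run.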

[23] = test system: Candida albicans; assay: Antimicrobial activity against Candida albicans isolate R at 1 ug/ml after 48 hrs by agar dilution method; format: functional, organism-based
Procedure, shortened: (§4)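 Agar dilution on Sabouraud agar with caspofungin at 0, 0.5, 1 and 2 per ml. Isolates were subcultured 2 days on CHROMagar. Suspensions of 1×10^6 to 5×10^6 CFU/ml in sterile water were diluted 1,500-fold, and approximately 3 to 15 cells were spread per agar surface. Growth or no growth was scored, with repeated testing.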

[24] = test system: Candida albicans; assay: Antimicrobial activity against Candida albicans isolate R at 2 ug/ml after 48 hrs by agar dilution method; format: functional, organism-based; procedure, shortened: as §4
[25] = test system: Candida albicans; assay: Antimicrobial activity against Candida albicans isolate C after 48 hrs by EUCAST microdilution method; format: functional; procedure, shortened: as §3
[26] = test system: Candida albicans; assay: Antimicrobial activity against Candida albicans isolate C after 48 hrs by microdilution method; format: functional; procedure, shortened: as §1
[27] = test system: Candida albicans; assay: Antimicrobial activity against Candida albicans isolate C at 1 ug/ml after 48 hrs by agar dilution method; format: functional, organism-based; procedure, shortened: as §4
[28] = test system: Candida albicans; assay: Antimicrobial activity against Candida albicans isolate S obtained from blood culture of patient 4 days after admission by EUCAST microdilution method; format: functional; conditions: 96 h; procedure, shortened: as §3
[29] = test system: Candida albicans; assay: Antimicrobial activity against Candida albicans obtained from hemodialysis catheter tip 35 days after admission by Etest; format: functional; procedure, shortened: as §2
[30] = test system: Candida albicans; assay: Antimicrobial activity against Candida albicans isolate R infected in NMRI mouse assessed as decrease in kidney bacterial burden at 6 mg/kg, ip measured on day 4; format: functional, organism-based; parameters: dose 6 mg/kg
Procedure, shortened: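 NMRI mice (26 to 30 g), seven per group, were infected intravenously on day 0 with 1×10^5 CFU. They received caspofungin ip on days 1 to 3 in 0.5 ml; saline-treated mice served as controls. On day 4 the kidneys were removed and homogenized, and 10-fold dilutions were spot plated. Results are log10 CFU/ml homogenate (detection limit 50 CFU/ml), compared by Mann-Whitney test.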

[31] = test system: Candida albicans; assay: Antimicrobial activity against Candida albicans isolate S infected in NMRI mouse assessed as decrease in kidney bacterial burden at 6 mg/kg, ip measured on day 4; format: functional, organism-based; parameters: dose 6 mg/kg
[32] = test system: Candida albicans; assay: Antimicrobial activity against Candida albicans isolate R at 25 ug/ml grown on Muller-Hinton agar medium after 24 hrs by disk diffusion method; format: functional
Procedure, shortened: (§5)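 Disk diffusion on 90-mm RPMI 1640 with 2% glucose agar or on Mueller-Hinton agar. Plates were swabbed in three directions with a yeast suspension of 1–5 × 10^6 cells/ml. Paper disks (6 mm) held 1, 5 or 25 µg drug. Zone diameters were read at 24 and 48 h; values are means of two experiments.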

[33] = test system: Candida albicans; assay: Antimicrobial activity against Candida albicans isolate R at 1 ug/ml grown on Muller-Hinton agar medium after 48 hrs by disk diffusion method; format: functional; procedure, shortened: as §5
[34] = test system: Candida albicans; assay: Antimicrobial activity against Candida albicans isolate R at 5 ug/ml grown on Muller-Hinton agar medium after 48 hrs by disk diffusion method; format: functional; procedure, shortened: as §5
[35] = test system: Candida albicans; assay: Antimicrobial activity against Candida albicans isolate R at 25 ug/ml grown on Muller-Hinton agar medium after 48 hrs by disk diffusion method; format: functional; procedure, shortened: as §5
[36] = test system: Candida albicans; assay: Antimicrobial activity against Candida albicans isolate S at 5 ug/ml grown on RPMI 1640 medium after 24 hrs by disk diffusion method; format: functional; procedure, shortened: as §5
[37] = test system: Candida albicans; assay: Antimicrobial activity against Candida albicans after 48 hrs
[38] = test system: Meyerozyma guilliermondii; assay: Antimicrobial activity against Candida guilliermondii after 48 hrs by M27-A method
[39] = test system: Clavispora lusitaniae; assay: Antimicrobial activity against Candida lusitaniae after 48 hrs by 80% endpoint M27-A method
[40] = test system: Candida parapsilosis; assay: Antimicrobial activity against Candida parapsilosis after 48 hrs by 80% endpoint M27-A method; conditions: Lodderomyces parapsilosis
[41] = test system: Meyerozyma guilliermondii; assay: Antimicrobial activity against Candida guilliermondii after 48 hrs by 80% endpoint M27-A method

CC[C@H](C)C[C@H](C)CCCCCCCCC(=O)N[C@H]1C[C@@H](O)[C@@H](NCCN)NC(=O)[C@@H]2[C@@H](O)CCN2C(=O)[C@H]([C@H](O)CCN)NC(=O)[C@H]([C@H](O)[C@@H](O)c2ccc(O)cc2)NC(=O)[C@@H]2C[C@@H](O)CN2C(=O)[C@H]([C@@H](C)O)NC1=O [CASPOFUNGIN]
MIC90 [1]: 0.5 µg/mL (≈ 0.457 µM) | MIC90 [2]: 1 µg/mL (≈ 0.915 µM) | MIC90 [3]: 0.5 µg/mL (≈ 0.457 µM) | MIC90 [4]: 2 µg/mL (≈ 1.83 µM) | MIC90 [5]: 2 µg/mL (≈ 1.83 µM) | MIC90 [6]: > 8 µg/mL | MIC90 [7]: 0.5 µg/mL (≈ 0.457 µM) | MIC90 [8]: 2 µg/mL (≈ 1.83 µM) | MIC90 [9]: 0.5 µg/mL (≈ 0.457 µM) | MIC90 [10]: 1 µg/mL (≈ 0.915 µM) | MIC90 [11]: 1 µg/mL (≈ 0.915 µM) | MIC90 [12]: 1 µg/mL (≈ 0.915 µM) | MIC90 [13]: 0.06 µg/mL (≈ 0.0549 µM) | MIC90 [14]: 0.015 µg/mL (≈ 0.0137 µM) | MIC90 [15]: 0.25 µg/mL (≈ 0.229 µM) | MIC90 [16]: 1 µg/mL (≈ 0.915 µM) | MIC90 [17]: 1 µg/mL (≈ 0.915 µM) | MIC90 [18]: 1 µg/mL (≈ 0.915 µM) | MIC [19]: ≤ 0.06 µg/mL | MIC [20]: > 32 µg/mL | growth inhibition (GI) [21]: inactive | MIC [22]: 1 µg/mL (≈ 0.915 µM) | growth inhibition (GI) [23]: inactive | growth inhibition (GI) [24]: inactive | MIC [25]: ≤ 0.06 µg/mL | MIC [26]: ≤ 0.06 µg/mL | growth inhibition (GI) [27]: Active | MIC [28]: 0.25 µg/mL (≈ 0.229 µM) | MIC [29]: 32 µg/mL (≈ 29.3 µM) | Activity [30]: inactive | Activity [31]: Active | inhibition zone (IZ) [32]: 13.4 mm | inhibition zone (IZ) [33]: 6.1 mm | inhibition zone (IZ) [34]: 8.8 mm | inhibition zone (IZ) [35]: 12.7 mm | inhibition zone (IZ) [36]: 20.6 mm | MIC90 [37]: 0.25 µg/mL (≈ 0.229 µM) | MIC90 [38]: > 8 µg/mL | MIC90 [39]: 1 µg/mL (≈ 0.915 µM) | MIC90 [40]: 2 µg/mL (≈ 1.83 µM) | MIC90 [41]: 1 µg/mL (≈ 0.915 µM)
